# Bioassay records: PubChem, several laboratories
# This is a sample that favours compounds with a hit; in the whole collection about 0.55% have one here.
# ABCG2 inh – inhibitors of human ABCG2 transporter, ABCB1 counter-screen; AID 1325; inhibition, % at 6.6 µM; IgMXP3 cells, JC-1 efflux, flow cytometry; actives 0.1% (n = 190,000);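 active means inhibition above 80%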;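 further: 0% = DMSO and 100% = nicardipine control wells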
# Target sequence (Q9UNQ0 whole entry, looked up): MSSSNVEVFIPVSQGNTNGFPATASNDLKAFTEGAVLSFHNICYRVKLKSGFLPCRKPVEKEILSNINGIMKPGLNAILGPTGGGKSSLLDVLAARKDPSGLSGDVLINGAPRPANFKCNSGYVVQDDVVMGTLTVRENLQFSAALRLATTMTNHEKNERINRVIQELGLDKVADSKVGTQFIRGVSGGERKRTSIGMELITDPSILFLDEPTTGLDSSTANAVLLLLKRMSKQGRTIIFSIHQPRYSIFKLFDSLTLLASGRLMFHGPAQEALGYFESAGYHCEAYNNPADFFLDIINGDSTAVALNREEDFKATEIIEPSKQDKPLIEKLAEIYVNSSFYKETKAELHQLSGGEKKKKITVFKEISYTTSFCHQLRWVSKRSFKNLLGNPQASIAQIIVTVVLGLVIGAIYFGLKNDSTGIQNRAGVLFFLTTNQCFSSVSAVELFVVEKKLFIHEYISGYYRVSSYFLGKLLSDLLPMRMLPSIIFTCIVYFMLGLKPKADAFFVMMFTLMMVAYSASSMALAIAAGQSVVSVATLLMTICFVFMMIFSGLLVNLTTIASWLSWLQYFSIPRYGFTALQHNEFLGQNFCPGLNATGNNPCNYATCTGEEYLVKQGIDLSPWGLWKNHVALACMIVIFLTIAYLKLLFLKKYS
#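 Test system: IgMXP3 (ABCG2) plus far-red-tagged CCRF-Adr (ABCB1) cells / Amount: 3 million cells/mL in well / Reagent: JC-1 transporter substrate / Timing: 10 min compound exposure, 25 °C / Signal: flow cytometry, 530 nm JC-1 signal / Read-out: percent efflux inhibition, scaled nicardipine 100% to DMSO 0% / Benchmarks: nicardipine as high control, DMSO as low control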
# HSV augment – increases HSV replication in cells. HSV replication augmentation in cells, fold increase. maximum fold increase. actives 0.005% (n = 220,000); in the data active means maximum fold increase above about 1.5; inconclusive means no clear call, values can overlap the other calls; tested in PC3 cells
# p97 inhibitor – human p97 ATPase inhibition | recombinant p97 ATPase, Kinase-Glo ATP luminescence, 3 h | inhibition, % at 8 µM | AID 1481 | P55072 | actives 0.42% (n = 220,000); in the data active means inhibition above about 15%;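 further: 0% = DMSO vehicle and 100% = wells lacking enzyme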
# ABCB6 inh MLPCN – blocks the human ABCB6 transporter. Q9NP58. fluorescence ratio to DMSO, % at 10 µM. K562-ABCB6 porphyrin accumulation, flow cytometry, 1 h; stronger effect = lower value. actives 0.19% (n = 360,000);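 active means fluorescence ratio to DMSO below 75%, the collection mean minus 3 SD; inconclusive means too few cells collected in the well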;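 further: signal is porphyrin accumulated inside mitochondria; 100% equals median channel fluorescence of DMSO control wells; lower ratio means ABCB6 inhibition with less porphyrin fluorescence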
# ABCB1 block – inhibitors of human ABCB1 transporter, ABCG2 counter-screen. CCRF-Adr cells, JC-1 efflux, flow cytometry. inhibition, % at 6.6 µM. actives 0.067% (n = 190,000); in the data active means inhibition above about 40%;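 further: 0% = vehicle and 100% = reference inhibitor; higher value means more JC-1 retained so stronger ABCB1 efflux block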
# Rad51 HR inh – blocks human Rad51 in homologous recombination | actives 0.085% (n = 200,000) | inhibition, % at 10 µM | Q06609 | hRad51 DNA strand exchange, fluorescence dequenching | AID 1385;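 active means inhibition above 40% at the single screening dose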;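 further: 0% = DMSO control wells and 100% = blanks with heterologous ssDNA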
#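 material = hRad51 filaments on single-stranded DNA | reagent = Donor/quencher-labelled 47-bp dsDNA substrate | compound = 10 µM final, single point | schedule = strand-exchange reaction 15 min at room temperature | measured by = fluorescein emission 520 nm, excitation 485 nm | read-out basis = % inhibition versus plate control and blank means | benchmarks = plate controls and plate blanks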
# p97 inh conf – confirmation of human p97 ATPase inhibitors | inhibition, % at 8 µM | actives 44% (n = 760) | recombinant p97 ATPase, Kinase-Glo ATP luminescence | shares compounds with p97 inhibitor;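 active means percent inhibition of p97 ATPase above a set limit, the primary screen's mean plus 3 SD, cut at about 15% in these data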;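 further: 0% = DMSO wells and 100% = wells lacking p97 protein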
# Numbers without * were called inactive; i = inactive; ? = inconclusive; nt = no result shown.
SMILES,ABCG2 inh,HSV augment,p97 inhibitor,ABCB6 inh MLPCN,ABCB1 block,Rad51 HR inh,p97 inh conf
CC(=O)N(C(C)=O)c1nc(-c2ccccc2)cn1/N=C/c1cccc([N+](=O)[O-])c1,nt,i,17.8*,93.0,nt,14.8,23.6*
COc1cc(NS(=O)(=O)c2ccc(NC(C)=O)cc2)nc(OC)n1,5.5,i,-5.0,98.0,0.7,4.0,nt
O=[n+]1c2c(n([O-])c3ccccc31)CCCC2,6.9,i,14.9*,94.0,0.4,-2.0,4.2
CCOc1ccc(N=C2SC(C(=O)Nc3ccccc3C#N)C(N)=C2C(=O)Nc2ccc(Cl)cc2)cc1 (centres undefined),-1.7,i,18.9*,103.0,-0.6,4.5,24.2*
CCOC(=O)c1c(-c2ccccc2)csc1NC(=O)/C(C#N)=C\c1ccc(O)c(OC)c1,nt,nt,nt,711.0,nt,nt,nt
NS(=O)(=O)c1ccc(CCNc2ncnc3c2c(-c2ccccc2)cn3-c2ccc(F)cc2)cc1,1.5,i,29.6*,115.0,0.8,-9.2,24.2*
O=S(=O)(c1ccccc1)N1CCCCC1CCc1ccccc1 (centres undefined),nt,nt,nt,98.0,nt,nt,nt
COC(=O)CCCCC1SCC(NC(=O)c2ccccc2)C1=O (centres undefined),-0.1,i,16.5*,102.0,0.1,-7.2,3.9
Cc1cc(C(=O)N/N=C/c2cc(Br)ccc2OC(=O)c2ccccc2Cl)n[nH]1,0.7,i,18.4*,94.0,0.0,-9.9,34.8*
Cc1c(C(=O)OCC(=O)Nc2ccc(S(N)(=O)=O)cc2)oc2c1ccc1ccccc12,-5.7,i,15.8*,90.0,-1.3,nt,8.3
COc1ccc(N2CCN(CC(=O)c3c(C)n(C)c4ccc(OC)cc34)CC2)cc1,nt,i,27.4*,102.0,nt,31.1,33.5*
Cc1c(C)c2ccc(OCc3ccc(C(=O)O)o3)c(C)c2oc1=O,2.6,i,7.8,84.0,0.4,-4.2,nt
OC(c1cccc(CN2CCCCC2)c1)c1ncc(-c2cccc3ccccc23)[nH]1 (centres undefined),nt,nt,nt,99.0,nt,nt,nt
COc1ccc(N(C)C(=O)Nc2ccc3nsnc3c2)cc1,0.8,i,31.6*,110.0,-0.2,1.1,8.1
COc1ccc(S(=O)(=O)N(CC(=O)NCC2CCCO2)Cc2ccccc2)cc1 (centres undefined),nt,nt,nt,93.0,nt,nt,nt
Cc1ccc(NC(=O)CN(C)C(=O)CSc2nc3ccccc3c(=O)n2Cc2ccco2)cc1,1.5,i,19.4*,90.0,1.1,12.0,7.1
CCCC(C(=O)NC1CCCC1)N(CCCN1CCOCC1)C(=O)c1snc(C(N)=O)c1N (centres undefined),0.6,i,16.0*,103.0,-0.1,nt,5.3
Cc1ccc(CCN2CC(C(=O)NCCCN3CCCCCC3)CC2=O)cc1 (centres undefined),-0.9,i,20.5*,96.0,-0.1,0.4,5.2
CC1(C(=O)Nc2cnc3ccccc3c2)CCN1C(=O)c1ccccc1CCc1ccccc1 (centres undefined),nt,nt,nt,92.0,nt,nt,nt
COc1cccc(Nc2ccccc2C(=O)O)c1,1.4,i,16.2*,90.0,0.2,-7.0,4.8
CCC(=O)NC(=S)Nc1ccccc1C(F)(F)F,nt,i,-2.8,96.0,nt,0.5,nt
Cc1ccccc1Oc1nc2c(C)cccn2c(=O)c1/C=C(\C#N)C(=O)NC1CCS(=O)(=O)C1 (centres undefined),nt,i,15.4*,101.0,nt,0.7,7.3
O=C(NC1CCCC1)C(c1cccnc1)N(C(=O)c1csnn1)c1ccccc1Cl (centres undefined),nt,nt,nt,101.0,nt,nt,nt
Oc1ccc(/C=N/NC(=S)Nc2cccnc2)c(O)c1O,nt,i,19.6*,93.0,nt,-12.8,19.9*
CCN1CCc2c(sc(NC(=O)c3ccc(C(=O)c4ccccc4)cc3)c2C(N)=O)C1,nt,nt,nt,103.0,nt,nt,nt
SMILES,ABCG2 inh,HSV augment,p97 inhibitor,ABCB6 inh MLPCN,ABCB1 block,Rad51 HR inh,p97 inh conf
CCCCNC(=O)C1(C)CCN1C(=O)c1cccc(OC(C)=O)c1C (centres undefined),nt,nt,nt,106.0,nt,nt,nt
CC(=O)N(/N=C1\Sc2ccccc2C1=O)c1ccccc1C,4.1,i,18.4*,112.0,0.5,-5.5,25.1*
O=C(C[n+]1cnn(CC(=O)c2ccc(Cl)cc2Cl)c1)c1ccc([N+](=O)[O-])cc1,-1.9,i,16.8*,95.0,-0.2,4.1,3.0
O=C(/C=C/[C@H]1O[C@@H](n2cnc3c(NC(=O)c4ccccc4)ncnc32)[C@H](O)[C@@H]1O)NCc1cccc2ccccc12,nt,nt,nt,103.0,nt,nt,nt
O=C(Nc1ccc([N+](=O)[O-])cc1)C(c1ccccc1)c1ccccc1,nt,nt,nt,97.0,nt,nt,nt
Nc1c(N)c2ccccc2oc1=O,0.7,i,-0.7,90.0,0.1,-9.9,nt
CCN(CC(=O)NCCc1ccc(Cl)cc1)Cc1nc2ccccc2c(=O)[nH]1,1.0,i,1.2,101.0,0.0,5.4,nt
CC(C)c1ccc2c(c1)CCC1C(C)(CN)CCCC21C (centres undefined),nt,i,21.6*,102.0,nt,-3.3,13.6
O=c1oc2ccccc2cc1-c1nc2c(s1)CCc1ccccc1-2,-3.9,i,6.2,131.0,-0.5,-27.3,nt
N#CC1=C(N)NC(=S)C(C(N)=O)C1c1ccc(Cl)cc1Cl (centres undefined),6.7,i,2.9,101.0,0.2,15.7,nt
O=c1oc2ccccc2c2oc3cc(O)c(O)cc3c12,nt,i,18.6*,100.0,nt,nt,21.8*
Cc1ccc(CN2C(=O)N/C(=C\c3ccc(N4CCOCC4)cc3)C2=O)cc1,1.3,i,3.0,92.0,0.5,4.9,nt
O=C(O)CSCC(=O)N1CCCN(c2nccc(C(F)(F)F)n2)CC1,nt,nt,nt,94.0,nt,nt,nt
N#C/C(=C\c1coc2ccccc2c1=O)C(N)=S,-1.6,i,3.1,105.0,-0.6,12.7,nt
N#C/C(=C/c1ccc(Br)o1)C(N)=S,nt,i,35.1*,nt,nt,-6.5,30.2*
O=C(CCl)Nc1ccccc1C(=O)NCc1ccccc1,1.8,i,18.3*,96.0,0.1,-19.4,15.9*
O=C(NC1CCCC1)c1ccc(COCC(F)(F)F)o1,3.5,i,-3.4,103.0,0.8,-2.2,nt
CN1OC[C@@H]2CN(S(=O)(=O)c3cccc4ccccc34)[C@H](c3ccc(-c4cccnc4)cc3)C[C@@H]21,nt,nt,nt,100.0,nt,nt,nt
COc1ccc(N(C)C(=O)Nc2ccc3c(c2)nnn3C)cc1,5.5,i,12.1,96.0,0.4,10.4,nt
O=C(CSCc1ccc(F)cc1)Nc1ccc(F)cc1,4.7,i,2.7,103.0,0.9,6.4,nt
Cc1[nH]oc(=O)c1N=Nc1ccc2[nH]c(=O)[nH]c2c1,nt,nt,nt,71.0*,nt,nt,nt
C=CCN(CC=C)C(=S)Nc1ccc2nsnc2c1,5.8,i,18.4*,105.0,-0.2,-1.8,4.3
O=c1[nH]c(/C(Cl)=C/c2c(F)cccc2Cl)nc2cc(Cl)ccc12,10.6,i,28.0*,95.0,-0.1,0.0,35.0*
O=c1cc(N=Nc2ccc(Cl)cc2)[nH]c(=O)[nH]1,nt,i,28.3*,102.0,nt,2.3,15.2*
Cc1csc(=O)n1CCC(=O)OCC(=O)NCc1ccccc1,nt,nt,nt,109.0,nt,nt,nt
